Measurements collected from several papers.
Lines come from different studies, so protocols differ.
Effect on: enzyme activity
Action: inhibitor
MAP3K11: Mitogen-activated protein kinase kinase kinase 11 (MAP3K11, Homo sapiens, UniProt Q16584)
HIPK1: Homeodomain-interacting protein kinase 1 (HIPK1, Homo sapiens, UniProt Q86Z02)
MAP3K1: Mitogen-activated protein kinase kinase kinase 1 (MAP3K1, Homo sapiens, UniProt Q13233)

Compound | target | test | setting | remaining activity [%]
O=C(NCCCNc1ccnc(Nc2cccc(NC(=O)N3CCCC3)c2)n1)C1CCC1 | MAP3K11 | radiometric | 1 µM | 86
O=C(O)c1ccc2c(c1)nc(Nc1ccc3ccccc3c1)c1ccncc12 | HIPK1 | radiometric | 1 µM | 13
Cc1cnc(NC2CCOCC2)nc1-n1cnc(C(=O)NC(CN)c2cc(F)cc(Cl)c2)c1 (centres unmarked) | Hepatocyte growth factor receptor (MET, Homo sapiens, UniProt P08581, D1228N) | radiometric | 1 µM | 97
CCCOc1ccc(OC)c(F)c1C(=O)c1ccc(C(=O)N[C@@H]2CNC[C@H]2NC(=O)c2ccc3[nH]ncc3c2)cc1 | Mitogen-activated protein kinase 1 (Mapk1, Mus musculus, UniProt P63085) | – | 10 µM | 100
CC(C)(O)[C@H]1CC[C@H](Nc2ccc3ncc(-c4cccc(C(F)(F)F)c4)n3n2)CC1 | cAMP-dependent protein kinase catalytic subunit gamma (PRKACG, Homo sapiens, UniProt P22612) | – | 1 µM | 98.6
FC(F)c1nc2ccccc2n1-c1nc(N2CCOCC2)nc(N2CCOCC2)n1 | MAP3K1 | – | 10 µM | 92
O=C(NCCCNc1nc(Nc2cccc(CN3CCOCC3)c2)ncc1C1CC1)C1CCC1 | MAP3K11 | radiometric | 1 µM | 38
Cc1ccc(C(=O)Nc2ccc(CN3CCN(C)CC3)c(C(F)(F)F)c2)cc1C#Cc1cnc2cccnn12 | Serine/threonine-protein kinase 36 (STK36, Homo sapiens, UniProt Q9NRP7) | – | 23.5 nM | 100
COc1cc(Nc2cnc(C#N)c(O[C@H](C)CN(C)C)n2)ncc1-c1cnn(C)c1 | MAP3K1 | radiometric | 10 µM | 99
Cc1nn(CC(F)(F)F)cc1Nc1ncc(C2CC2)c(NCc2ccc(S(N)(=O)=O)cc2)n1 | MAP3K11 | radiometric | 1 µM | 89
COc1cccc(CCNc2nc3cc(C(=O)O)ccc3c3cnccc23)c1 | HIPK1 | radiometric | 1 µM | 16
